Drawing on ChEMBL document CHEMBL1140877, “Synthesis and evaluation of Hsp90 inhibitors that contain the 1,4-naphthoquinone scaffold” (Bioorg Med Chem, 2009), this text covers IC50 and Activity for 34 compounds.

The test system of one experiment is MCF7. The experiment can be described thus: Antiproliferative activity against ERalpha positive human MCF7 cells after 72 hrs by MTS/PMS assay. The format is functional, cell-based. The note with it: MCF7, 72 h. The method, boiled down:
(§1)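 MCF-7 and SKBr3 cells grown in 1:1 DMEM:Ham's F-12 with non-essential amino acids, 2 mM L-glutamine, penicillin/streptomycin, 10% FBS. Seeded 2000 cells/well, attached overnight, then exposed to varying concentrations in DMSO (1% final) for 72 hr at 37 °C, 5% CO2. Viable cells read by MTS/PMS; 1% DMSO wells set as 100% proliferation. Mean ± SEM, three experiments in triplicate.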

A further experiment concerns SK-BR-3. Description: Antiproliferative activity against ERalpha negative/Her2 over expressing human SKBR3 cells after 72 hrs by MTS/PMS assay. The format is functional, cell-based. The note with it: SK-BR-3, 72 h. The essentials:
as §1

Experiment [1] concerns the target T1, Heat shock protein HSP90 (Homo sapiens, UniProt P07900+P08238). The experiment can be described thus: Inhibition of Hsp90 in human SKBR3 cells assessed as down-regulation of Her2 protein by ELISA. The format is cell-based. As to conditions: sk-br-3. The method, boiled down:
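SKBr3 cells seeded 3000/well, attached overnight, dosed at varying concentrations for 24 hr. Cells washed with ice-cold PBS/1% Tween, fixed and permeabilised in -20 °C methanol (4 °C, 10 min), blocked in 5% BSA/PBST 1 hr, probed with rabbit anti-Her2 (1:500, 4 °C overnight), then HRP anti-rabbit IgG (1:1000, 2 hr rt); chemiluminescence read. Mean ± SEM, three experiments in triplicate.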
A general note: In an ELISA, binding on a coated surface is turned into a signal by an enzyme label.

A short description of experiment [2]: Inhibition of Hsp90-dependent renaturation of firefly luciferase in rabbit reticulocyte lysate at 25 ug/mL. Set-up: species or system Oryctolagus cuniculus.
The target of experiment [3] is T1, Heat shock protein HSP90. The experiment can be described thus: Inhibition of Hsp90 in human MCF7 cells assessed as degradation of Her2 protein by Western blot analysis. Format: cell-based. The essentials:
(§2)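 MCF-7 cells seeded at 1×10^6 per dish, attached overnight, treated at varying concentrations for 24 h (37 °C, 5% CO2), then harvested and immunoblotted for client proteins (Her2, Raf-1, Akt) with actin as non-client reference; GA (500 nM) and DMSO as controls.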
(In general: A western blot detects proteins with antibodies after separation by electrophoresis.)

Experiment [4] has as its target T1, Heat shock protein HSP90. Description: Inhibition of Hsp90 in human MCF7 cells assessed as degradation of Raf1 protein by Western blot analysis. The format is cell-based. The method, boiled down: as §2
Experiment [5] addresses T1, Heat shock protein HSP90. Description: Inhibition of Hsp90 in human MCF7 cells assessed as degradation of Akt protein by Western blot analysis. Format: cell-based. The method, boiled down: as §2

Regarding `COc1ccc(C2=C(NC(=O)c3cccc4ccccc34)C(=O)c3ccccc3C2=O)cc1`, the IC50 with MCF7 was 2200 nM; with SK-BR-3, 5.8 µM; on Heat shock protein HSP90 [1], 9.9 µM.

`COc1ccc(C2=C(NC(=O)c3cccc(OC)c3)C(=O)c3ccccc3C2=O)cc1`: the IC50 in the experiment on MCF7 came to 1800 nM; with SK-BR-3 it was 6.4 µM; on Heat shock protein HSP90 [1] it was 44.2 µM.

Regarding `COc1ccc(C2=C(NC(=O)c3cccc(Cl)c3)C(=O)c3ccccc3C2=O)cc1`, the IC50 was 3400 nM in the experiment on MCF7, 9.5 µM with SK-BR-3 and 12.9 µM on Heat shock protein HSP90 [1].

Turning to `COc1cccc(C2=C(NC(=O)c3ccccc3)C(=O)c3ccccc3C2=O)c1`, the IC50 with MCF7 was determined as 1400 nM; at Heat shock protein HSP90 [1], 2.7 µM.

For `COc1ccc(C(=O)NC2=C(c3ccc(OC)cc3)C(=O)c3ccccc3C2=O)cc1`, the IC50 worked out at 1500 nM in the experiment on MCF7, 6.4 µM with SK-BR-3, 2.4 µM on Heat shock protein HSP90 [1] and 24000 nM in experiment [2].

For `O=C(NC1=C(c2ccc(Cl)cc2)C(=O)c2ccccc2C1=O)c1ccccc1`, the IC50 in the experiment on MCF7 is 2600 nM; in the experiment on SK-BR-3 it was 8.5 µM; on Heat shock protein HSP90 [1], 1.8 µM; in experiment [2], 1400 nM.

For `CC(=O)C1=C(c2ccccc2)C(=O)c2ccccc2C1=O`, the half-maximal inhibitory concentration (IC50) is 210 nM in the experiment on MCF7, 0.82 µM with SK-BR-3, 3.3 µM at Heat shock protein HSP90 [1] and 250 nM in experiment [2].

On to `COc1cccc(C2=C(NC(C)=O)C(=O)c3ccccc3C2=O)c1`, for which the values for the IC50 in the experiment with MCF7, in the experiment on SK-BR-3 and at Heat shock protein HSP90 [1] were 2700 nM, 3.9 µM and 4.8 µM, respectively.

Consider `COc1ccc(C2=C(NC(=O)c3ccccc3OC)C(=O)c3ccccc3C2=O)cc1`, for which the IC50 was 2100 nM in the experiment with MCF7, 7.9 µM in the experiment on SK-BR-3 and 5.8 µM at Heat shock protein HSP90 [1].

As for `COc1ccc(C2=C(NC(C)=O)C(=O)c3ccccc3C2=O)cc1`, the IC50 with SK-BR-3 was determined as 2.7 µM; at Heat shock protein HSP90 [1] it was 2.2 µM.

Consider `COc1ccc(C2=C(NC(=O)c3ccccc3Cl)C(=O)c3ccccc3C2=O)cc1`, for which the Activity result on Heat shock protein HSP90 [3], at Heat shock protein HSP90 [4] and on Heat shock protein HSP90 [5] was “Dose-dependent effect” in each case. For the same compound, the IC50 in the experiment with MCF7 worked out at 2200 nM; in the experiment on SK-BR-3, 5.5 µM; on Heat shock protein HSP90 [1], 2 µM.

Take `COc1ccc(C2=C(NC(=O)c3ccc4ccccc4c3)C(=O)c3ccccc3C2=O)cc1`: the IC50 with MCF7 is 6800 nM; with SK-BR-3 it was over 100 µM; on Heat shock protein HSP90 [1] it was over 100 µM.

Take `O=C(NC1=C(c2ccc3oc4ccccc4c3c2)C(=O)c2ccccc2C1=O)c1ccccc1`: the results for the IC50 in the experiment with MCF7, with SK-BR-3 and on Heat shock protein HSP90 [1] were 6000 nM, over 100 µM and over 100 µM, respectively.

With `COc1ccc(C2=C(NC(=O)c3ccccc3)C(=O)c3ccccc3C2=O)cc1`, the IC50 with MCF7 amounted to 1400 nM; in the experiment with SK-BR-3, 4 µM; on Heat shock protein HSP90 [1], 2.8 µM.

`COc1ccc(C2=C(NC(=O)c3ccc(OC)c(-c4cccc(OC)c4)c3)C(=O)c3ccccc3C2=O)cc1`: the IC50 with MCF7 is over 100000 nM; in the experiment with SK-BR-3 it was over 100 µM; on Heat shock protein HSP90 [1], over 100 µM; in experiment [2] it was 86000 nM.

In the case of `COc1ccccc1C1=C(NC(=O)c2ccccc2)C(=O)c2ccccc2C1=O`, the IC50 came out at 2200 nM with MCF7, 1.9 µM in the experiment on SK-BR-3, 3 µM on Heat shock protein HSP90 [1] and 39000 nM in experiment [2].

Turning to `O=C(NC1=C(c2ccc(Oc3ccccc3)cc2)C(=O)c2ccccc2C1=O)c1ccccc1`, the figures for the IC50 with MCF7, with SK-BR-3 and at Heat shock protein HSP90 [1] were 23000 nM, over 100 µM and over 100 µM, respectively.

For the compound `COc1ccccc1C1=C(NC(C)=O)C(=O)c2ccccc2C1=O`, the concentration for half-maximal inhibition (IC50) was 2200 nM in the experiment with MCF7, 1.7 µM with SK-BR-3, 2.5 µM at Heat shock protein HSP90 [1] and 1600 nM in experiment [2].

On to `COc1ccc(C2=C(NC(=O)C3CCCCC3)C(=O)c3ccccc3C2=O)cc1`, for which the IC50 with MCF7 came out at 1900 nM; in the experiment with SK-BR-3 it was 4.8 µM; on Heat shock protein HSP90 [1] it was 2.5 µM; in experiment [2] it was 1400 nM.

Regarding `O=C(NC1=C(c2ccccc2)C(=O)c2ccccc2C1=O)c1ccccc1`, the IC50 with MCF7 was 2100 nM; with SK-BR-3, 6.8 µM; at Heat shock protein HSP90 [1], 3.8 µM.

On to `COc1cccc(-c2cc(C(=O)NC3=C(Cl)C(=O)c4ccccc4C3=O)ccc2OC)c1`, for which the Activity entry at Heat shock protein HSP90 [3], on Heat shock protein HSP90 [4] and on Heat shock protein HSP90 [5] was “Dose-dependent effect” throughout. Also, the IC50 in the experiment with MCF7 worked out at 3000 nM; on Heat shock protein HSP90 [1], 1.7 µM; in experiment [2] it was 1600 nM.

As to `CC(=O)NC1=C(c2ccccc2)C(=O)c2ccccc2C1=O`, the figures for the IC50 in the experiment with MCF7, in the experiment with SK-BR-3 and at Heat shock protein HSP90 [1] were 1600 nM, 1.5 µM and 3.2 µM, respectively.

Consider `CC(=O)NC1=C(c2ccc3oc4ccccc4c3c2)C(=O)c2ccccc2C1=O`, for which the IC50 in the experiment on MCF7 is 2400 nM; with SK-BR-3, 6.8 µM; on Heat shock protein HSP90 [1], 13.3 µM.

On to `CC(=O)NC1=C(c2ccccc2Cl)C(=O)c2ccccc2C1=O`, for which the IC50 was 3000 nM in the experiment on MCF7, 3.6 µM in the experiment with SK-BR-3 and 2.3 µM on Heat shock protein HSP90 [1].

Take `O=C(NC1=C(Cl)C(=O)c2ccccc2C1=O)c1ccccc1`: the IC50 with MCF7 worked out at 1800 nM; in the experiment with SK-BR-3 it was 2.1 µM; on Heat shock protein HSP90 [1], 30.1 µM.

Take `CC(=O)NC1=C(c2ccc(Cl)cc2)C(=O)c2ccccc2C1=O`: the Activity result at Heat shock protein HSP90 [3], on Heat shock protein HSP90 [4] and on Heat shock protein HSP90 [5] was “Dose-dependent effect” throughout. For the same compound, the IC50 in the experiment with MCF7 amounted to 1400 nM; in the experiment on SK-BR-3 it was 1.8 µM; on Heat shock protein HSP90 [1] it was 5.3 µM; in experiment [2] it was 200 nM.

Take `CC(=O)NC1=C(c2cccc(Cl)c2)C(=O)c2ccccc2C1=O`: the 50% inhibitory concentration (IC50) worked out at 1300 nM with MCF7, 2.5 µM in the experiment with SK-BR-3 and 2 µM on Heat shock protein HSP90 [1].

In the case of `CC(=O)NC1=C(N2CCOCC2)C(=O)c2nonc2C1=O`, the IC50 with MCF7 was determined as 19000 nM; in the experiment on SK-BR-3 it was 2.9 µM; on Heat shock protein HSP90 [1] it was 1.2 µM; in experiment [2], 380 nM.

`O=C(NC1=C(c2ccccc2Cl)C(=O)c2ccccc2C1=O)c1ccccc1`: the results for the concentration for half-maximal inhibition (IC50) with SK-BR-3 and at Heat shock protein HSP90 [1] were 4 µM and 1.8 µM, respectively.

`COc1ccc(C2=C(NC(=O)c3ccc(Cl)cc3)C(=O)c3ccccc3C2=O)cc1`: the IC50 came to 3300 nM in the experiment on MCF7 and 3 µM on Heat shock protein HSP90 [1].

Regarding `O=C(NC1=C(c2cccc(Cl)c2)C(=O)c2ccccc2C1=O)c1ccccc1`, the results for the IC50 in the experiment on MCF7, in the experiment with SK-BR-3 and at Heat shock protein HSP90 [1] were 4800 nM, 12.7 µM and 6.3 µM, respectively.

In the case of `CC(=O)NC1=C(Cl)C(=O)c2ccccc2C1=O`, the IC50 amounted to 1700 nM in the experiment on MCF7, 0.6 µM in the experiment on SK-BR-3, 6.6 µM on Heat shock protein HSP90 [1] and 5000 nM in experiment [2].

Consider `CC(=O)NC1=C(c2ccc(Oc3ccccc3)cc2)C(=O)c2ccccc2C1=O`, for which the IC50 in the experiment with MCF7 is 2500 nM; in the experiment on SK-BR-3, 12.1 µM; at Heat shock protein HSP90 [1], 24.6 µM.

For the compound `O=C1c2ccccc2C(=O)c2c1nc1ccccn21`, the 50% inhibitory concentration (IC50) in the experiment with MCF7 was 830 nM; with SK-BR-3, 0.87 µM; at Heat shock protein HSP90 [1] it was 1.2 µM; in experiment [2], 20 nM.

A word on the IC50: it is the concentration that inhibits the measured activity by half.
